Assay results gathered from unrelated publications.
Protocols differ between the studies behind these lines.
Observed: cell growth or viability

Compound	cell line	technique	concentration	time	measurement	result
OCc1ccc(-c2nn(Cc3cccc(F)c3)c3ccccc23)o1	RBE	ATP luminescence	46 µM	72 h	inhibition	60%
NCCC(=O)Nc1ccccc1/N=c1\cc(-c2ccc3oc(N)nc3c2)oc2ccccc12	MDA-MB-468	CCK-8	1 µM		inhibition	59.8%
O=C(/C=C/c1cccc(C(=O)NO)c1)NO	HBL1	ATP luminescence	1 µM	5 days	viability	37.7%
CN(C)CCNC(=O)c1ccc(-c2nc3ccc4[nH]ncc4c3c3c2CCCCC3)cc1	MV4-11	resazurin		72 h	GI50	25 nM
CCN(Cc1c(F)cccc1F)c1ccc(CO)c(Cl)c1	RBE	ATP luminescence	46 µM	72 h	inhibition	57%
O=C(Nc1ccc(Cl)cc1)C1CCCN(C(=O)c2cc(C(F)(F)F)cc(C(F)(F)F)c2)C1 (racemic)	HBL1	ATP luminescence	1 µM	5 days	viability	92.8%
COc1ccc2/c(=N/c3ccccc3NC(=O)[C@@H](N)C(C)(C)C)cc(-c3ccc4c(c3)OCO4)oc2c1	MDA-MB-468	CCK-8	1 µM		inhibition	2.98%
C=C(NC(=O)C(=C)NC(=O)c1csc(C2=N[C@@H]3c4csc(n4)[C@H]4NC(=O)c5csc(n5)[C@H]([C@](C)(O)[C@@H](C)O)NC(=O)[C@H]5CSC(=N5)/C(=C/C)NC(=O)[C@H]([C@@H](C)O)NC(=O)c5csc(n5)[C@]3(CC2)NC(=O)[C@H](C)NC(=O)C(=C)NC(=O)[C@H](C)NC(=O)[C@H]([C@@H](C)CC)N[C@@H]2C=Cc3c([C@H](C)O)cc(nc3[C@H]2O)C(=O)O[C@@H]4C)n1)C(N)=O	C4-2				EC50	7300 nM
CN(C)CCNC(=O)c1ccc(-c2nc3ccc4[nH]ncc4c3c3c2CCCC3)c(F)c1	MV4-11	resazurin		72 h	GI50	127 nM
COc1ccc2/c(=N/c3ccccc3NC(=O)[C@@H](N)CO)cc(-c3ccc4c(c3)OCCO4)oc2c1	MDA-MB-468	CCK-8	1 µM		inhibition	15.1%
O=C(CCCCCCC(=O)Nc1ccccc1)NO	HBL1	ATP luminescence	0.5 µM	5 days	viability	49.7%
C[C@H](Nc1ccc2c(c1)OCCn1cc(N3C(=O)OC[C@H]3C(F)F)nc1-2)C(N)=O	MFE-280	ATP luminescence		5 days	EC50	42.1 nM
Cc1n[nH]c2ccc3nc(-c4ccc(C(=O)NCCN(C)C)cc4)c4c(c3c12)CCCCC4	MV4-11	resazurin		72 h	GI50	98 nM
CCN(Cc1ccccc1)c1ccc(CO)c(Cl)c1	RBE	ATP luminescence	46 µM	72 h	inhibition	57%
Nc1ccccc1/N=c1\cc(-c2ccc3c(c2)OCO3)oc2ccccc12	MDA-MB-468	CCK-8	1 µM		inhibition	5.28%
CC(c1ccccc1)n1nc(-c2ccc(CO)o2)c2ccccc21 (stereo not shown)	RBE	ATP luminescence	46 µM	72 h	inhibition	76%
O=C(Nc1cccc(Br)c1)c1cccc(S(=O)(=O)N2CCCCCC2)c1	HBL1	ATP luminescence	0.5 µM	5 days	viability	110%

Compound	cell line	technique	concentration	time	measurement	result
CCN(Cc1cccc(Cl)c1)c1ccc(CO)c(Cl)c1	RBE	ATP luminescence	46 µM	72 h	inhibition	59%
Nc1nc2ccc(-c3c/c(=N\c4ccccc4NC(=O)C4CCNC4)c4ccccc4o3)cc2o1 (stereo not shown)	MDA-MB-468	CCK-8	1 µM		inhibition	55.6%
CN(C)CCNC(=O)c1ccc(-c2nc3ccc4[nH]ncc4c3c3c2CCC3)cc1	MV4-11	resazurin		72 h	GI50	100 nM
NCCC(=O)Nc1ccccc1/N=c1\cc(-c2ccc3c(c2)OCO3)oc2ccccc12	MDA-MB-468	CCK-8	1 µM		inhibition	19.2%
O=C(NO)c1ccc(CC(=O)N(CCO)c2ccccc2)cc1	HBL1	ATP luminescence	0.1 µM	5 days	viability	103%
CCOC(=O)c1ccc(-c2nn(Cc3ccccc3)c3ccccc23)o1	RBE	ATP luminescence	46 µM	72 h	inhibition	35%
CN(C)CCNC(=O)c1ccc(-c2nc3ccc4[nH]ncc4c3c3c2CC(C)(C)CC3)cc1	MV4-11	resazurin		72 h	GI50	80 nM
NCCCC(=O)Nc1ccccc1/N=c1\cc(-c2ccc3c(c2)OCO3)oc2ccccc12	MDA-MB-468	CCK-8	1 µM		inhibition	8.13%
CC(=O)OC[C@H]1O[C@@H](n2cnc(N)nc2=O)[C@H](OC(C)=O)[C@@H]1OC(C)=O	HBL1	ATP luminescence	0.1 µM	5 days	viability	105%
NC(=O)C1CCCN1C(=O)Nc1ccccc1/N=c1\cc(-c2ccc3c(c2)OCCO3)oc2cc(F)ccc12 (stereo not shown)	MDA-MB-468	CCK-8	1 µM		inhibition	3.25%
CCc1nc(C(N)=O)c(Nc2ccc(N3CCC(N4CCN(C)CC4)CC3)c(OC)c2)nc1NC1CCOCC1	MV4-11	resazurin		72 h	GI50	26 nM
CCN(Cc1cccc(C)c1)c1ccc(CO)c(Cl)c1	RBE	ATP luminescence	46 µM	72 h	inhibition	85%
CN(C)CCNC(=O)c1ccc(-c2nc3ccc4[nH]ncc4c3c3c2CCCC3)s1	MV4-11	resazurin		72 h	GI50	157 nM
COC(=O)CNC(=O)C(=O)OC	HBL1	ATP luminescence	1 µM	5 days	viability	93.3%
Cc1n[nH]c2ccc3nc(-c4ccc(C(=O)N(C)CCN(C)C)cc4)c4c(c3c12)CCC(F)(F)C4	MV4-11	resazurin		72 h	GI50	814 nM
O=C(CCCCCCSc1ccc2ccccc2c1)NO	HBL1	ATP luminescence	0.1 µM	5 days	viability	112%
OCc1ccc(-c2nn(Cc3cncnc3)c3ccccc23)o1	RBE	ATP luminescence	46 µM	72 h	inhibition	71%
